From PubChem
APP transl inh: APP translation inhibition. SH-SY5Y APP 5'UTR-luciferase reporter, luminescence. inhibition, % at 2 µM. hit rate 0.82% among 190,000. AID 1285;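 active means inhibition above a set limit, derived from the sample mean plus 3 SD, cut at about 45% in these data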
Ba/F3 V617F tox: reduce viability of Ba/F3 cells dependent on JAK2V617F. Ba/F3 EpoR-JAK2V617F viability, ATP luminescence. inhibition, % at 5.6 µM. hit rate 1.1% among 220,000. AID 1446;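 active means inhibition above the campaign mean plus 3 SD over all tested compounds, cut at about 24% in these data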;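 further: cytokine-independent growth of Ba/F3 cells driven by EpoR plus mutant JAK2; 0% = DMSO-treated cells and 100% = JAK inhibitor I control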
b-catenin transl: alters nuclear translocation of beta-catenin in HeLa cells | immunofluorescence imaging | nuclear translocation activity, % at 5 µM | hit rate 0.3% among 190,000 | AID 1665;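 active means nuclear translocation activity above 50% at 5 µM, with a well cell count of 50 or more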;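 further: per-cell ratio of nuclear to cytoplasmic median beta-catenin stain intensity; plate controls were DMSO negative control for no effect and GSK-3 inhibitor IX positive control for full effect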
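assay system = human HeLa cells, endogenous beta-catenin | times = compound treatment 24 h, 37°C, 5% CO2 | detection = Anti-beta-catenin immunofluorescence on PFA-fixed, Triton-permeabilized cells, DAPI nuclei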
L major viab: Leishmania major promastigote growth inhibition. inhibition, % at 10 µM. Leishmania major promastigotes, resazurin fluorescence viability. hit rate 9% among 200,000; in the data active means inhibition above about 50%;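 further: promastigotes grown with compound for 44 hours at 28 °C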
MT stabilizer: microtubule stabilizers in HeLa cells. hit rate 0.83% among 200,000. % tubulin-high responders, % at 10 µM. HeLa tubulin immunostaining HCS, 24 h; share of cells brighter than vehicle mean+2SD. AID 2205;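 active means plate Z-score above 3 for both tubulin-high and condensed-nucleus cell shares, with cell loss under 80%, at 10 µM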;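 further: anti alpha tubulin signal scored within the nucleus-defined area of each cell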
BaF3 parental: counter-screen for JAK2V617F inhibitors: parental Ba/F3 viability inhibitors; inhibition, % at 5.6 µM; AID 1486; CellTiter-Glo ATP luminescence; hit rate 1.1% among 220,000;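 active means inhibition above a per-campaign cutoff, the mean inhibition of all tested compounds plus 3 SD, cut at about 27% in these data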;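 further: 0% = DMSO wells and 100% = JAK Inhibitor I control wells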
* = called active by the depositor. The list is not random: actives were taken first. Their share in the collection is about 9.6%.

`O=[N+]([O-])c1cc(C(F)(F)F)ccc1N1CCN(S(=O)(=O)c2ccc3c(c2)CCCC3)CC1` gave APP transl inh -17, Ba/F3 V617F tox -1, b-catenin transl 8, L major viab 67*, MT stabilizer 2 and BaF3 parental 5.
`COc1ccccc1N1CCN(C(=O)c2c(C)noc2C)CC1` gave Ba/F3 V617F tox -2, b-catenin transl -3 and BaF3 parental 0.
`COc1ccc(-c2nc(-c3ccccc3)c(-c3cccs3)[nH]2)cc1OC` gave APP transl inh -1, Ba/F3 V617F tox 1, b-catenin transl -3, L major viab 66*, MT stabilizer 2 and BaF3 parental 8.
`COc1ccc([N+](=O)[O-])cc1NC(=O)COC(=O)c1ccccc1O` gave Ba/F3 V617F tox -6, b-catenin transl -3 and BaF3 parental -1.
CC1=[N+](C)c2c(ccc3cccnc23)C1(C)C was read as APP transl inh 20, Ba/F3 V617F tox 72*, b-catenin transl 1, L major viab 98*, MT stabilizer 3 and BaF3 parental 63*.
Screening O=S(=O)(Nc1nc2ccccc2nc1Cl)c1ccc2ccccc2c1 returned APP transl inh 3, Ba/F3 V617F tox 0, L major viab 38, MT stabilizer 1 and BaF3 parental 6.
CCN1CCN(Cc2c(O)ccc3c(=O)c(-c4ccc(OC)c(OC)c4)c(C)oc23)CC1 was read as APP transl inh -2, Ba/F3 V617F tox 2, b-catenin transl 1, L major viab 100*, MT stabilizer 5 and BaF3 parental 3.
For COc1ccc(OC)c(-c2cc(C(=O)Nc3ccc(F)cc3F)no2)c1 the results were APP transl inh -8, Ba/F3 V617F tox -3, b-catenin transl -1, L major viab 1, MT stabilizer 1 and BaF3 parental 0.
For COc1ccc(-c2nnn(CC(=O)N(CC(=O)NCCC(C)C)c3ccccc3)n2)cc1OC the results were APP transl inh -16, Ba/F3 V617F tox 0, b-catenin transl -1, L major viab 73*, MT stabilizer 2 and BaF3 parental 4.
COC(=O)[C@@]1(Cc2ccc(F)cc2)[C@H]2c3cc(C(=O)N4CCCC4)n(CCO)c3C[C@H]2CN1C(=O)c1ccccc1 was read as APP transl inh 8, Ba/F3 V617F tox 4, b-catenin transl -3, L major viab 11, MT stabilizer 2 and BaF3 parental 7.
Screening O=C(Nc1ccc(F)cc1)c1sccc1SCc1cccc(C(F)(F)F)c1 returned APP transl inh -7, Ba/F3 V617F tox -1, b-catenin transl 1, L major viab 18, MT stabilizer 3 and BaF3 parental 5.
Screening Cc1cc(C)c([N+](=O)[O-])cc1NC(=O)CCSc1ccccc1Cl returned APP transl inh -4, Ba/F3 V617F tox -1, L major viab 55*, MT stabilizer 1 and BaF3 parental 6.
For Nc1nc(N)c(C=Nc2ccc(Br)cc2)c(Nc2ccc(Br)cc2)n1 the results were Ba/F3 V617F tox -4, b-catenin transl -3 and BaF3 parental 0.
For O=C(Nc1cccnc1Cl)c1ccc(S(=O)(=O)N2CCCCCC2)cc1 the results were APP transl inh 90*, Ba/F3 V617F tox 0, b-catenin transl -6, L major viab 30, MT stabilizer 2 and BaF3 parental 4.
Oc1ccc(O)c(Cc2nc3ccccc3s2)c1 was read as APP transl inh -12, Ba/F3 V617F tox 4, b-catenin transl 0, L major viab -6, MT stabilizer 13* and BaF3 parental 6.
For c1ccc(-c2csc(=Nc3cccnc3)n2CC2CCCO2)cc1 (configuration not stated) the results were APP transl inh -4, Ba/F3 V617F tox -2, b-catenin transl 1, L major viab 6, MT stabilizer 2 and BaF3 parental 8.
c1ccc(-n2ncc3c(NCCN4CCCCC4)ncnc32)cc1 was read as APP transl inh -62, Ba/F3 V617F tox -3, b-catenin transl -8, L major viab 98*, MT stabilizer 3 and BaF3 parental 3.
For O=C(CN1CCCCCC1)N/N=C/c1cccc(Cl)c1Cl the results were APP transl inh -4, Ba/F3 V617F tox -2, b-catenin transl -4, L major viab 62*, MT stabilizer 2 and BaF3 parental 6.
`COc1cccc(CN2CCN(Cc3c(C)nn(C(C)C)c3C)CC2CCO)c1` (configuration not stated) gave APP transl inh 12, Ba/F3 V617F tox -3, b-catenin transl 0, L major viab -4, MT stabilizer 3 and BaF3 parental 3.
`CC(C)NC(=O)NNC(=O)c1cc(COc2cc(Cl)cc(Cl)c2)on1` gave Ba/F3 V617F tox -5, b-catenin transl -1 and BaF3 parental 3.
Screening O=C(COC(=O)/C=C/c1cccc([N+](=O)[O-])c1)NCc1ccc2c(c1)OCO2 returned APP transl inh -2, Ba/F3 V617F tox 4, b-catenin transl -1, L major viab -3, MT stabilizer 2 and BaF3 parental 2.
FC(F)Sc1ccc(NC(=S)NC(c2ccccc2)c2ccccc2)cc1 was read as APP transl inh -2, Ba/F3 V617F tox -2, b-catenin transl -1, L major viab 56*, MT stabilizer 4 and BaF3 parental 4.
CC(C)(C)c1cc2nc3c(c(=O)n2[nH]1)CN(Cc1ccccc1)C3=O was read as Ba/F3 V617F tox -1, b-catenin transl -4 and BaF3 parental -1.
Cc1[nH]n(C2=NCCS2)c(=O)c1N=Nc1cccc(C(F)(F)F)c1 was read as APP transl inh 53*, Ba/F3 V617F tox 0, b-catenin transl 3, L major viab 99*, MT stabilizer 2 and BaF3 parental 7.
Screening CCOC(=O)C1(Cc2ccccc2)CCN(Cc2cccc3c2OCO3)CC1 returned APP transl inh -16, Ba/F3 V617F tox -4, b-catenin transl 0, L major viab 66*, MT stabilizer 2 and BaF3 parental 5.
Screening O=C(NCCN1CCOCC1)c1ccc2c(c1)N(Cc1ccccc1F)C(=O)CS2 returned APP transl inh -2, Ba/F3 V617F tox 4, b-catenin transl 1, L major viab 2, MT stabilizer 4 and BaF3 parental 8.
`CCN(CC)CCCOC(=O)C(c1ccccc1)c1ccccc1` gave APP transl inh -1, Ba/F3 V617F tox 0, b-catenin transl 0, L major viab 86*, MT stabilizer 1 and BaF3 parental -1.
For O=C(NCCN1CCOCC1)c1cc(Cl)ccc1[N+](=O)[O-] the results were APP transl inh 19, Ba/F3 V617F tox -3, b-catenin transl -1, L major viab -9, MT stabilizer 6 and BaF3 parental 5.
For CC(C)CNC(C(=O)Nc1ccc([N+](=O)[O-])cc1Br)c1ccccc1 (configuration not stated) the results were APP transl inh 7, Ba/F3 V617F tox 2, b-catenin transl -1, L major viab 79*, MT stabilizer 5 and BaF3 parental 3.
